Data set [1] deals with A 172. As to the kind of experiment: Inhibition of IDO1/TDO in IFNgamma-stimulated human A172 cells assessed as reduction in kynurenine formation at 100 uM using L-tryptophan as substrate incubated for 48 hrs by microplate reader analysis relative to control. The class given is cell-based. A digest of the protocol:
(§1)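 A172 cells seeded at 4×10^4/well, next day given compound in 10% serum medium with IFNγ (final 100 ng/mL) and Trp (final 1 mmol/L), 48 h. Supernatant treated with 30% (w/v) TCA, heated 65 °C 15 min, mixed with 2% p-dimethylaminobenzaldehyde in acetic acid; kynurenine pigment read at 490 nm.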

Data set [2] is described as follows: Toxicity in C57BL/6 mouse xenografted with mouse B16F10 cells assessed as body weight loss at 50 to 100 mg/kg, po administered for 19 consecutive days. The class given is organism-based. The following applies: in vivo, 456 h, dose 50-100 mg/kg, time 19 day. A digest of the protocol:
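B16F10 cells (1×10^6) implanted subcutaneously in C57BL/6 mice on day 0; daily oral treatment from day 1 with compound suspended in 0.5% CMC-Na, vehicle group receiving 0.5% CMC-Na. Body weight of treated mice compared against vehicle control group.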

Data set [3] relates to B16-F10. As to the kind of experiment: Antitumor activity against mouse B16F10 cells xenografted in C57BL/6 mouse assessed as tumor growth inhibition at 100 mg/kg, po administered for 19 consecutive days relative to control. The class given is functional. The conditions noted are these: 456 h, time 19 day, read-out: TGI. A digest of the protocol:
(§2)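 B16F10 melanoma cells harvested in saline; 1×10^6 cells injected subcutaneously into C57BL/6 mice on day 0. Mice randomized; daily oral dosing from day 1, compound in 0.5% CMC-Na, vehicle controls given 0.5% CMC-Na orally; cyclophosphamide 100 mg/kg i.p. as reference group.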

For the next data set, the system named is T-lymphocyte. As to the kind of experiment: Reversal of IDO1/TDO-mediated suppression of mouse T-lymphocyte proliferation assessed as increase in mytomycin C treated LLC cells stimulated T-cells proliferation at 10 uM incubated for 3 days by Cell Titer Glo luminescent cell viability assay. The class given is cell-based. The following applies: time 3.0 day. The procedure, abridged:
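Responder T lymphocytes from BALB/c mouse splenocytes (1×10^5/well) in RPMI 1640 with 10% FBS co-cultured with 1×10^4 LLC stimulator cells pretreated with mitomycin C (final 25 µg/mL, 37 °C, 1 h, washed thrice), plus compound; 37 °C, 5% CO₂, 3 days. Proliferation by CellTiter-Glo luminescence; mean of three replicate wells with SEM.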
For orientation: Cellular ATP, detected with luciferase, serves as a proxy for viable cell number.

The subject of data set [4] is A 172. The data set can be described thus: Inhibition of IDO1/TDO in IFNgamma-stimulated human A172 cells assessed as reduction in kynurenine formation at 50 uM using L-tryptophan as substrate incubated for 48 hrs by microplate reader analysis relative to control. Type of data set: cell-based. The procedure, abridged:
as §1

Data set [5] has as its target Indoleamine 2,3-dioxygenase 1 (Homo sapiens, UniProt P14902). The data set can be described thus: Inhibition of recombinant human IDO1 assessed as reduction in kynurenine formation using L-tryptophan as substrate incubated for 45 mins by microplate reader assay.
The target of data set [6] is Tryptophan 2,3-dioxygenase (Homo sapiens, UniProt P48775). As to the kind of experiment: Inhibition of recombinant human TDO assessed as reduction in kynurenine formation using L-tryptophan as substrate incubated for 45 mins by microplate reader assay. A digest of the protocol:
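Purified recombinant human TDO (0.05 μM) in 100 mM potassium phosphate pH 6.5 with 40 mM neutralized ascorbate, 200 μg/mL catalase, 20 μM methylene blue, L-Trp substrate and compound; 37 °C, 45 min. Stopped with 30% TCA, 65 °C 15 min, then 2% p-dimethylaminobenzaldehyde in acetic acid; absorbance 490 nm; IC50 by curve fitting.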

The subject of data set [7] is B16-F10. As to the kind of experiment: Antitumor activity against mouse B16F10 cells xenografted in C57BL6 mouse assessed as tumor growth inhibition at 50 mg/kg, po administered for 19 consecutive days relative to control. Type of data set: functional. The following applies: 456 h, time 19 day, read-out: TGI. The procedure, abridged:
as §2

Consider one compound from ChEMBL document CHEMBL4680135, “Design, synthesis and biological evaluation of indole-2-carboxylic acid derivatives as IDO1/TDO dual inhibitors” (Eur J Med Chem, 2020).

As a reminder, the inhibition is the change of the read-out against control, counted positive when it falls. A word on the IC50: it is the midpoint of a concentration-inhibition curve.

Calls of active or inactive are those of the source. The rule behind the calls is not given here.

Sequence of Indoleamine 2,3-dioxygenase 1 (P14902 whole entry): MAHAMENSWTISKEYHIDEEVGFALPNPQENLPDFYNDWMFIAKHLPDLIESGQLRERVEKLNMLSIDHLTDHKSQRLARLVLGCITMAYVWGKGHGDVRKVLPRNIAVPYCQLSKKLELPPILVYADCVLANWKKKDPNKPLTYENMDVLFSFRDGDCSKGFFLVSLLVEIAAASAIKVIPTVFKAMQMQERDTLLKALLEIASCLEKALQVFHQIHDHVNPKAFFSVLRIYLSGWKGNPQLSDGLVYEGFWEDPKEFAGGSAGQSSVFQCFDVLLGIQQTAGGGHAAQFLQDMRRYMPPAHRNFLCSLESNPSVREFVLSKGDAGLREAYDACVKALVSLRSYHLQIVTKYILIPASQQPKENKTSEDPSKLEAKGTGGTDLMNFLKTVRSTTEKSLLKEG
Sequence of Tryptophan 2,3-dioxygenase (P48775 whole entry): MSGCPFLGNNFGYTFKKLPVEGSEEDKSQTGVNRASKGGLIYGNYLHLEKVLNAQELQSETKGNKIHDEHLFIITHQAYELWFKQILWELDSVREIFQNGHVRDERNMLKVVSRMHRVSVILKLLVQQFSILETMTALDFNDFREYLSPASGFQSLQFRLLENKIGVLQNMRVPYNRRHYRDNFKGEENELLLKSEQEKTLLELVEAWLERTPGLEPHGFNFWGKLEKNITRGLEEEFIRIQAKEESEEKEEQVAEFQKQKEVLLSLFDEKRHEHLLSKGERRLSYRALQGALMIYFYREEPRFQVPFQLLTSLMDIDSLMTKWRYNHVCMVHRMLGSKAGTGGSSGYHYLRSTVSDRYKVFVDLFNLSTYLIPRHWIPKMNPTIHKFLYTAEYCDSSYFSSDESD

Take `COc1cc(Nc2cc(NC(C)=O)cc3[nH]c(C(=O)O)cc23)cc(OC)c1OC`: the inhibition in the data set with A 172 [1] is 77.7%; in the data set with A 172 [4], 55.9%. The Activity result in data set [2] was “Non-Toxic”. In addition, the inhibition in vivo at 100 mg/kg in the data set on B16-F10 [3] was found to be 44.7%. Besides, the result with T-lymphocyte was Active. For the same compound, the IC50 in data set [5] is 3.18 µM; in data set [6], 7.12 µM. For the same compound, in the data set on B16-F10 [7], the inhibition in vivo at 50 mg/kg is 43.2%.
